Source: article PMC5546011 (Journal of medicinal chemistry, 2017)
Entries after “also recorded” stand apart in the source; their conditions may differ. Like-named read-outs stand apart in the source and are kept apart here.

Columns and labels:
[1] = molecular target: T1, human κ-opioid receptor (Homo sapiens, UniProt P41145); conditions: result in words; cited from earlier work
[2] = tested on: mice; test: Warm-water tail-withdrawal assay; assay type: in vivo; conditions: 50°C warm-water tail withdrawal, 2 mg/kg i.p.
[3] = tested on: mice; test: Intradermal formalin assay; assay type: in vivo
[4] = molecular target: T1, human κ-opioid receptor; test: Inhibition of forskolin-induced cAMP accumulation, KOR; assay type: cell-based; conditions: result in words
[5] = molecular target: human μ-opioid receptor (Homo sapiens, UniProt P35372); test: Inhibition of forskolin-induced cAMP accumulation, MOR; assay type: cell-based
Chain of human μ-opioid receptor (P35372 whole entry): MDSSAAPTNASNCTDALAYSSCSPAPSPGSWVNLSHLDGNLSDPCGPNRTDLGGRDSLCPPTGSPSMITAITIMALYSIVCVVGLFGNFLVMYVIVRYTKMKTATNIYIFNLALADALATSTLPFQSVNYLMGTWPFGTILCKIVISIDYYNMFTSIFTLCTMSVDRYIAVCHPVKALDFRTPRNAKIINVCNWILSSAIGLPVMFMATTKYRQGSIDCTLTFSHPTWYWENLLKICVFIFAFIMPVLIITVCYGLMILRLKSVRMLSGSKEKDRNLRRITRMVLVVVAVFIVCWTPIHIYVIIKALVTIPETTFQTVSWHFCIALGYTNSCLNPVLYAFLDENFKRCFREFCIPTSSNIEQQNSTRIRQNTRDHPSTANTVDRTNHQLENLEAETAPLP
Method in brief: (§1)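 CHO-K1 HitHunter cells stably expressing human δ- or μ-opioid receptor, kept in F-12 with 10% FBS, 1% penicillin/streptomycin/L-glutamine and 800 μg/mL Geneticin at 37 °C, 5% CO2. cAMP accumulation was normalised to vehicle and forskolin-only controls.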

[6] = molecular target: human δ-opioid receptor (Homo sapiens, UniProt P41143); test: Inhibition of forskolin-induced cAMP accumulation, DOR; assay type: cell-based
Chain of human δ-opioid receptor (P41143 whole entry): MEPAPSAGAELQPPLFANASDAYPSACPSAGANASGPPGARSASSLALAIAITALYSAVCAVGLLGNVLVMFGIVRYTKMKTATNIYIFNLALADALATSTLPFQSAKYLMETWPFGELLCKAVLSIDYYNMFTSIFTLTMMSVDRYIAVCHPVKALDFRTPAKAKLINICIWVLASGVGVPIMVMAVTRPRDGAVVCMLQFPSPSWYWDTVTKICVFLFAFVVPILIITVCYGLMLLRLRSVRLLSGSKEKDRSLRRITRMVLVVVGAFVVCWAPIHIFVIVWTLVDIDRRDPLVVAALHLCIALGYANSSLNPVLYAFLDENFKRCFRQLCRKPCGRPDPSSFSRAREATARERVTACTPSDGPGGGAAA
Method in brief: as §1

[7] = Rat liver microsomal stability; conditions: rat liver microsomes 0.25 mg/mL, 10 μM compound, no NADPH, 37°C; result in words
[8] = 2% intradermal formalin, mice, i.p., vs vehicle/formalin controls
[9] = 2% intradermal formalin, mice, i.p., result in words
[10] = 2% intradermal formalin, mice, vs vehicle/formalin controls, result in words

T1 sequence (P41145 whole entry): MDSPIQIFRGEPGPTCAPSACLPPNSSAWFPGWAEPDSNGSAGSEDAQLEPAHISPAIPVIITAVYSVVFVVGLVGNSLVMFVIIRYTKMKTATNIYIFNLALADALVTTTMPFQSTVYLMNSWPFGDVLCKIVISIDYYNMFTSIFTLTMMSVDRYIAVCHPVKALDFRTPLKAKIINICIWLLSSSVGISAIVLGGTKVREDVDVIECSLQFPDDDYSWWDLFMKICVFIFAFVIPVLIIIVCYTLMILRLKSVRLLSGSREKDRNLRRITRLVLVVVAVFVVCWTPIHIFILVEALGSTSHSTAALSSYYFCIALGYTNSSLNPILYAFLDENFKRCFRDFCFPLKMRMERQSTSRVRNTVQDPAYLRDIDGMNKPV

SMILES	time of significant analgesic effect compared to vehicle (%MPE time course) [2]	time of significant reduction of phase two pain [3, 8]	AUC of phase one (0-15 min) pain [3, 9]	AUC of phase two (15-60 min) pain [3, 9]	footpad edema at 60 min [3, 10]	percent remaining at 150 minutes, absence of NADPH [7]	further results
COC(=O)[C@@H]1C=C(OC(=O)c2ccccc2)C(=O)[C@H]2[C@@]1(C)CC[C@H]1C(=O)O[C@H](c3ccoc3)C[C@]21C [Kurkinorin]	–	–	–	–	–	–	KOR activity [1]: no KOR activity
COC(=O)[C@@H]1C[C@H](OC(C)=O)C(=O)[C@H]2[C@@]1(C)CC[C@H]1C(=O)O[C@H](c3ccoc3)C[C@]21C [compound 9, salvinorin A, reference compound]	5 to 30 min	20 to 50 min	significant reduction	significant reduction	significant reduction in edema	–	–
COC(=O)[C@@H]1CCC(=O)[C@H]2[C@@]1(C)CC[C@H]1C(=O)O[C@H](c3ccoc3)C[C@]21C [compound 11, Methyl (2S,4aR,6aR,7R,10aS,10bR)-2-(furan-3-yl)-6a,10b-dimethyl-4,10-dioxododecahydro-2H-benzo[f]isochromene-7-carboxylate]	–	–	–	–	–	–	KOR activity [4]: complete loss of KOR activity; also recorded: completely inactive
COC(=O)[C@@H]1C[C@]2(CCC(=O)O2)C(=O)[C@H]2[C@@]1(C)CC[C@H]1C(=O)O[C@H](c3ccoc3)C[C@]21C [compound 14, Methyl (2S,4aR,6aR,7R,9R,10aS,10bR)-2-(furan-3-yl)-6a,10b-dimethyl-4,5′,10-trioxododecahydro-2H,3′H,4H-spiro[benzo[f]isochromene-9,2′-furan]-7-carboxylate]	10 to 30 min	20 to 45 min	not significantly different from vehicle	reduced phase two pain	significant reduction in edema	less metabolized than 9	EC50 [5]: > 10 µM; EC50 [6]: > 10 µM; time of significant attenuation of phase one pain [3, 8]: 10 min; effect on formalin pain behavior after pre-treatment with nor-BNI ([3]; KOR antagonist nor-BNI 10 mg/kg s.c. 24 hours prior, result in words): prevented
COc1ccc2c(c1)[C@]13CCCC[C@@H]1[C@H](C2)N(C)CC3 [dextromethorphan, dextromethorphan hydrobomide, reference compound]	–	–	–	–	–	not metabolized	–
